ChEMBL document CHEMBL4052815, “Amphiphilic Modulation of Glycosylated Antitumor Ether Lipids Results in a Potent Triamino Scaffold against Epithelial Cancer Cell Lines and BT474 Cancer Stem Cells” (J Med Chem, 2017)
The source made the active and inactive calls. No cut-off for these calls is given here.

Experiments:
PC-3 = assay: Cytotoxicity against human PC3 cells assessed as decrease in cell viability after 48 hrs by MTS assay; type: functional; details: PC-3, 48 h
How it was run: (§1)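 Cells grown at 37 °C, 5% CO2, with 10% FBS and penicillin/streptomycin: MDA-MB-231, JIMT1 and DU145 in DMEM, PC3 in F12K, BT474 in Hybricare, MiaPaCa2 in DMEM plus 2.5% horse serum. Cells (7500–9000/well) were plated for 24 h, then exposed to 0–20 µM for 48 h. MTS was added for 1–4 h and OD490 read, blank-subtracted, relative to vehicle. CC50 was read from plots; mean ± SD, six independent determinations.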

JIMT-1 [1] = assay: Cytotoxicity against human JIMT1 cells assessed as decrease in cell viability after 48 hrs by MTS assay; type: functional; details: JIMT-1, 48 h; how it was run: as §1
BT-474 [2] = assay: Induction of disintegration of human BT474 cancer stem cell spheroids at 7.5 uM after 3 days by microscopic method; type: functional, cell-based
How it was run: (§2)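 BT474 stem-cell spheroids (ALDH1-sorted, formed over 6 days in Mammocult on ultra-low adhesion plates) exposed to 0, 7.5 or 20 µM for 3 days. Integrity was judged by light microscopy at ×10 against untreated spheroid wells.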

DU-145 [3] = assay: Cytotoxicity against human DU145 cells assessed as decrease in cell viability after 48 hrs by MTS assay; type: functional; details: DU-145, 48 h; how it was run: as §1
BT-474 [4] = assay: Induction of disintegration of human BT474 cancer stem cell spheroids at 20 uM after 3 days by microscopic method; type: functional, cell-based; how it was run: as §2
MIA PaCa-2 = assay: Cytotoxicity against human MIAPaCa2 cells assessed as decrease in cell viability after 48 hrs by MTS assay; type: functional; details: MIA PaCa-2, 48 h; how it was run: as §1
BT-474 [5] = assay: Cytotoxicity against human BT474 cancer stem cell spheroids assessed as decrease in cell viability up to 20 uM after 3 days by MTS assay
MDA-MB-231 = assay: Cytotoxicity against human MDA-MB-231 cells assessed as decrease in cell viability after 48 hrs by MTS assay; type: functional; details: MDA-MB-231, 48 h; how it was run: as §1
BT-474 [6] = assay: Cytotoxicity against human BT474 cells assessed as decrease in cell viability after 48 hrs by MTS assay; type: functional; details: BT-474, 48 h; how it was run: as §1
BT-474 [7] = assay: Cytotoxicity against human BT474 cancer stem cell spheroids assessed as cell viability at 20 uM after 3 days by MTS assay relative to control; details: BT-474, 72 h
BT-474 [8] = assay: Cytotoxicity against human BT474 cancer stem cell spheroids assessed as decrease in cell viability at 2 to 10 uM after 3 days by MTS assay
DU-145 [9] = assay: Cytotoxicity against human DU145 cells assessed as decrease in cell viability at 2 to 8 uM in presence of pan-caspase inhibitor Q-VD-OPh after 48 hrs by MTS assay; type: functional, cell-based
How it was run: (§3)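 DU145 or JIMT1 cells seeded for 24 h, then given 40 µM pan-caspase inhibitor along with varying compound concentrations. Incubation continued 48 h, then MTS (20% v/v) for 1–4 h, OD490 read. Values are blank-subtracted and relative to vehicle controls; mean ± SD.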

JIMT-1 [10] = assay: Cytotoxicity against human JIMT1 cells assessed as decrease in cell viability at 2 to 8 uM in presence of pan-caspase inhibitor Q-VD-OPh after 48 hrs by MTS assay; type: functional, cell-based; how it was run: as §3

SMILES | CC50 (PC-3) [µM] | CC50 (JIMT-1 [1]) [µM] | Activity (BT-474 [2]) | CC50 (DU-145 [3]) [µM] | Activity (BT-474 [4]) | CC50 (MIA PaCa-2) [µM] | Activity (BT-474 [5]) | CC50 (MDA-MB-231) [µM] | CC50 (BT-474 [6]) [µM] | viability at 20 µM (BT-474 [7]) [%] | Activity (BT-474 [8]) | Activity (DU-145 [9]) | Activity (JIMT-1 [10])
CCCCCCCCCCCCCCN [TETRADECYLAMINE] | 24 | 27 | inactive | 16.5 | inactive | 18 | inactive | – | – | – | – | – | –
CCCCCCCCCCCCCCCCOC[C@H](CO[C@@H]1O[C@H](CN)[C@@H](O)[C@H](O)[C@H]1NCCCCCCCCCCCCN)OC | 8.5 | 8 | Active | 7.5 | Active | 8.5 | – | 5.5 | 13.5 | 0 | – | – | –
CCCCCCCCCCCCCCCCOC[C@H](CO[C@@H]1O[C@H](CO)[C@@H](O)[C@H](O)[C@H]1N)OC | 13.5 | 9 | – | 10 | – | 9 | – | 7.1 | 8 | – | Active | – | –
NCCCCCCCCCCCCO[C@@H]1O[C@H](CN)[C@@H](O)[C@H](O)[C@H]1N | > 20 | > 20 | inactive | > 20 | inactive | > 20 | inactive | > 20 | > 20 | – | – | – | –
COc1cccc2c1C(=O)c1c(O)c3c(c(O)c1C2=O)C[C@@](O)(C(=O)CO)C[C@@H]3O[C@H]1C[C@H](N)[C@H](O)[C@H](C)O1 | – | – | inactive | – | – | – | Active | – | – | – | – | inactive | inactive
CCCCCCCCCCCCCCCCOC[C@H](CO[C@@H]1O[C@H](CN)[C@@H](O)[C@H](O)[C@H]1NCCCN)OC | 14.5 | 12.5 | Active | 18.5 | inactive | 14.5 | – | 17.5 | > 20 | 0 | – | – | –
